Assay results taken from ChEMBL document CHEMBL5303300, “EUbOPEN Chemogenomics Library - Multiplex” (2023).
Several values for one entry are separate records, joined by “and”; a condition that tells them apart may be missing. Equal entries are not always repeated.

Columns and labels:
HEK-293T = assay: Multiplex assay against HEK293T; assay type: toxicity, cell-based; conditions: human, number of replicates 2
Procedure, shortened: (§1)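 Per cents of healthy-nucleus cells form the tubulin, mitochondrial-mass and membrane-permeability phenotype values. Live cells were stained at seeding with Hoechst33342, BioTracker Green Microtubule Cytoskeleton Dye, MitoTracker Red and Annexin V Alexa Fluor 680. After compound addition they were imaged on a CQ1 microscope at 37°C and 5% CO2, and CellPathfinder machine-learning gating split them into Hoechst high-intensity objects or normal cells, normal cells into healthy, pyknosed or fragmented nuclei, and pyknosed cells into mitotic or apoptotic.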

Fibroblast = assay: Multiplex assay against human fibroblast; assay type: toxicity, cell-based; conditions: number of replicates 2; procedure, shortened: as §1
[1] = 12 h, 1 µM, compound concentration 1 uM
[2] = 12 h, 10 µM, compound concentration 10 uM
[3] = 24 h, 1 µM, compound concentration 1 uM
[4] = 24 h, 10 µM, compound concentration 10 uM
[5] = 48 h, 1 µM, compound concentration 1 uM
[6] = 48 h, 10 µM, compound concentration 10 uM

CC1=C(C)C(=O)C(C(C)(C)CC(=O)N(CCCCSC[C@H]2O[C@@H](n3cnc4c(N)ncnc43)[C@H](O)[C@@H]2O)Cc2cccc(-c3ccc(Cl)cc3)c2)=C(C)C1=O
Population Apoptotic (%) (HEK-293T; [1]): 40% and 44%
Population Fragmented Nuclei (%) (HEK-293T; [1]): 4%
Population Healthy Nuclei (%) (HEK-293T; [1]): 89% and 86%
Population Hoechst High Intensity Objects (%) (HEK-293T; [1]): 6% and 7%
Population Membrane Permeable-Phenotype (%) (HEK-293T; [1]): 4% and 3%
Population Mitochondria Different-Phenotype (%) (HEK-293T; [1]): 10% and 11%
Population Mitotic Cells (%) (HEK-293T; [1]): 59% and 55%
Population Normal (%) (HEK-293T; [1]): 93% and 92%
Population Pyknosed Nuclei (%) (HEK-293T; [1]): 6% and 8%
Population Tubulin-Different-Phenotype (%) (HEK-293T; [1]): 71% and 70%
Total Cell Count (HEK-293T; [1]): 874 and 797
Population Apoptotic (%) (HEK-293T; [2]): 52% and 54%
Population Fragmented Nuclei (%) (HEK-293T; [2]): 2%
Population Healthy Nuclei (%) (HEK-293T; [2]): 82% and 81%
Population Hoechst High Intensity Objects (%) (HEK-293T; [2]): 7%
Population Membrane Permeable-Phenotype (%) (HEK-293T; [2]): 10% and 3%
Population Mitochondria Different-Phenotype (%) (HEK-293T; [2]): 48% and 51%
Population Mitotic Cells (%) (HEK-293T; [2]): 47% and 45%
Population Normal (%) (HEK-293T; [2]): 92%
Population Pyknosed Nuclei (%) (HEK-293T; [2]): 14% and 15%
Population Tubulin-Different-Phenotype (%) (HEK-293T; [2]): 88% and 92%
Total Cell Count (HEK-293T; [2]): 506 and 434
Population Apoptotic (%) (HEK-293T; [3]): 21% and 25%
Population Fragmented Nuclei (%) (HEK-293T; [3]): 8% and 6%
Population Healthy Nuclei (%) (HEK-293T; [3]): 87%
Population Hoechst High Intensity Objects (%) (HEK-293T; [3]): 8%
Population Membrane Permeable-Phenotype (%) (HEK-293T; [3]): 6% and 3%
Population Mitochondria Different-Phenotype (%) (HEK-293T; [3]): 2% and 5%
Population Mitotic Cells (%) (HEK-293T; [3]): 78% and 74%
Population Normal (%) (HEK-293T; [3]): 91%
Population Pyknosed Nuclei (%) (HEK-293T; [3]): 4% and 6%
Population Tubulin-Different-Phenotype (%) (HEK-293T; [3]): 50%
Total Cell Count (HEK-293T; [3]): 1418 and 1263
Population Apoptotic (%) (HEK-293T; [4]): 46% and 64%
Population Fragmented Nuclei (%) (HEK-293T; [4]): 3%
Population Healthy Nuclei (%) (HEK-293T; [4]): 81%
Population Hoechst High Intensity Objects (%) (HEK-293T; [4]): 7% and 9%
Population Membrane Permeable-Phenotype (%) (HEK-293T; [4]): 4% and 3%
Population Mitochondria Different-Phenotype (%) (HEK-293T; [4]): 62% and 59%
Population Mitotic Cells (%) (HEK-293T; [4]): 53% and 35%
Population Normal (%) (HEK-293T; [4]): 92% and 90%
Population Pyknosed Nuclei (%) (HEK-293T; [4]): 15% and 14%
Population Tubulin-Different-Phenotype (%) (HEK-293T; [4]): 88% and 93%
Total Cell Count (HEK-293T; [4]): 524 and 473
Population Apoptotic (%) (HEK-293T; [5]): 10% and 13%
Population Fragmented Nuclei (%) (HEK-293T; [5]): 24% and 15%
Population Healthy Nuclei (%) (HEK-293T; [5]): 74% and 81%
Population Hoechst High Intensity Objects (%) (HEK-293T; [5]): 10% and 9%
Population Membrane Permeable-Phenotype (%) (HEK-293T; [5]): 6% and 5%
Population Mitochondria Different-Phenotype (%) (HEK-293T; [5]): 0%
Population Mitotic Cells (%) (HEK-293T; [5]): 89% and 86%
Population Normal (%) (HEK-293T; [5]): 89% and 90%
Population Pyknosed Nuclei (%) (HEK-293T; [5]): 1% and 2%
Population Tubulin-Different-Phenotype (%) (HEK-293T; [5]): 25% and 28%
Total Cell Count (HEK-293T; [5]): 3744 and 2984
Population Apoptotic (%) (HEK-293T; [6]): 55% and 62%
Population Fragmented Nuclei (%) (HEK-293T; [6]): 4% and 5%
Population Healthy Nuclei (%) (HEK-293T; [6]): 87% and 88%
Population Hoechst High Intensity Objects (%) (HEK-293T; [6]): 6% and 10%
Population Membrane Permeable-Phenotype (%) (HEK-293T; [6]): 8% and 6%
Population Mitochondria Different-Phenotype (%) (HEK-293T; [6]): 47%
Population Mitotic Cells (%) (HEK-293T; [6]): 44% and 37%
Population Normal (%) (HEK-293T; [6]): 93% and 89%
Population Pyknosed Nuclei (%) (HEK-293T; [6]): 7% and 5%
Population Tubulin-Different-Phenotype (%) (HEK-293T; [6]): 93% and 92%
Total Cell Count (HEK-293T; [6]): 622 and 637
Population Apoptotic (%) (Fibroblast; [1]): 43% and 35%
Population Fragmented Nuclei (%) (Fibroblast; [1]): 13% and 7%
Population Healthy Nuclei (%) (Fibroblast; [1]): 72% and 77%
Population Hoechst High Intensity Objects (%) (Fibroblast; [1]): 0%
Population Membrane Permeable-Phenotype (%) (Fibroblast; [1]): 1% and 6%
Population Mitochondria Different-Phenotype (%) (Fibroblast; [1]): 0% and 1%
Population Mitotic Cells (%) (Fibroblast; [1]): 56% and 64%
Population Normal (%) (Fibroblast; [1]): 100%
Population Pyknosed Nuclei (%) (Fibroblast; [1]): 14%
Population Tubulin-Different-Phenotype (%) (Fibroblast; [1]): 34% and 18%
Total Cell Count (Fibroblast; [1]): 228 and 306
Population Apoptotic (%) (Fibroblast; [2]): 36% and 30%
Population Fragmented Nuclei (%) (Fibroblast; [2]): 11% and 17%
Population Healthy Nuclei (%) (Fibroblast; [2]): 76% and 62%
Population Hoechst High Intensity Objects (%) (Fibroblast; [2]): 0% and 1%
Population Membrane Permeable-Phenotype (%) (Fibroblast; [2]): 18% and 15%
Population Mitochondria Different-Phenotype (%) (Fibroblast; [2]): 4% and 3%
Population Mitotic Cells (%) (Fibroblast; [2]): 63% and 69%
Population Normal (%) (Fibroblast; [2]): 100% and 99%
Population Pyknosed Nuclei (%) (Fibroblast; [2]): 11% and 19%
Population Tubulin-Different-Phenotype (%) (Fibroblast; [2]): 73% and 74%
Total Cell Count (Fibroblast; [2]): 186 and 201
Population Apoptotic (%) (Fibroblast; [3]): 57% and 51%
Population Fragmented Nuclei (%) (Fibroblast; [3]): 8% and 9%
Population Healthy Nuclei (%) (Fibroblast; [3]): 85% and 79%
Population Hoechst High Intensity Objects (%) (Fibroblast; [3]): 0%
Population Membrane Permeable-Phenotype (%) (Fibroblast; [3]): 5% and 2%
Population Mitochondria Different-Phenotype (%) (Fibroblast; [3]): 2% and 1%
